The results in this text go back to ChEMBL document CHEMBL1145516, “Structure-activity relationships for interaction with multidrug resistance protein 2 (ABCC2/MRP2): the role of torsion angle for a series of biphenyl-substituted heterocycles” (Drug Metab Dispos, 2007).

Data set [1] deals with Caco-2. Kind of data set: Ratio of permeability from basolateral to apical side over apical to basolateral side of human Caco-2 cell membrane at 10 uM. The data set is classed as ADME, cell-based. The following applies: caco-2, 10 µM. Summed up: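 Caco-2 monolayers seeded at 1x10^5 cells/cm2, grown 21-25 days, TEER >600 Ohm/cm2. Compound at 10 µM in HBSS pH 7.4 added to apical or basal donor side; 2 h at 37°C with shaking. Both sides sampled, quantified by LC/MS/MS.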
A general note: Passage across Caco-2 layers is used to estimate intestinal permeability.

The subject of a further data set is MRP2. Kind of data set: Permeability across dog MDCK cells expressing MRP2. Format: ADME, cell-based, Canis lupus familiaris. The conditions noted are these: read-out: permeability.
Data set [2] concerns Caco-2. Put plainly: Ratio of permeability from basolateral to apical side over apical to basolateral side of human Caco-2 cell membrane at 10 uM in presence of MRP2 inhibitor MK571. The conditions noted are these: caco-2, 10 µM.

Turning to `NC(=O)Nc1cn(-c2ccc(-c3ccc(O)cc3)c(F)c2)nc1C(N)=O`, the Ratio in the data set with Caco-2 [1] was 1.35. Also, the Papp with MRP2 worked out at 3 ×10⁻⁶ cm/s.
Turning to `Cc1cc(O)ccc1-c1ccc(-n2cc(NC(N)=O)c(C(N)=O)n2)cc1C`, the Ratio in the data set on Caco-2 [1] is given as 26.02; in the data set with Caco-2 [2] it was 2.53. Also, the Papp in the data set with MRP2 turned out to be 3 ×10⁻⁶ cm/s.
